High-throughput results: PubChem BioAssay, Broad Institute
MITF TRPM1 HTS: MITF TRPM1 promoter activation in melanoma cells | SK-MEL-5 TRPM1-promoter luciferase, 24 h; % of positive control, neutral wells = 0 | activation, % at 12.5 µM | 300,000 compounds, 0.75% hits;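 active = mean activation of at least 80% with every replicate also reaching 80%; inconclusive = mean reaches 80% but some replicate falls short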;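 note: 0% = neutral control wells and 100% = parthenolide positive control wells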
NSD2 inh: inhibitors of human histone methyltransferase NSD2; O96028; inhibition, % at 12.5 µM; NSD2 peptide methylation, AlphaScreen, 120 min; 310,000 compounds, 0.54% hits; in the data active = inhibition above about 50%
Target sequence (O96028 whole entry, looked up): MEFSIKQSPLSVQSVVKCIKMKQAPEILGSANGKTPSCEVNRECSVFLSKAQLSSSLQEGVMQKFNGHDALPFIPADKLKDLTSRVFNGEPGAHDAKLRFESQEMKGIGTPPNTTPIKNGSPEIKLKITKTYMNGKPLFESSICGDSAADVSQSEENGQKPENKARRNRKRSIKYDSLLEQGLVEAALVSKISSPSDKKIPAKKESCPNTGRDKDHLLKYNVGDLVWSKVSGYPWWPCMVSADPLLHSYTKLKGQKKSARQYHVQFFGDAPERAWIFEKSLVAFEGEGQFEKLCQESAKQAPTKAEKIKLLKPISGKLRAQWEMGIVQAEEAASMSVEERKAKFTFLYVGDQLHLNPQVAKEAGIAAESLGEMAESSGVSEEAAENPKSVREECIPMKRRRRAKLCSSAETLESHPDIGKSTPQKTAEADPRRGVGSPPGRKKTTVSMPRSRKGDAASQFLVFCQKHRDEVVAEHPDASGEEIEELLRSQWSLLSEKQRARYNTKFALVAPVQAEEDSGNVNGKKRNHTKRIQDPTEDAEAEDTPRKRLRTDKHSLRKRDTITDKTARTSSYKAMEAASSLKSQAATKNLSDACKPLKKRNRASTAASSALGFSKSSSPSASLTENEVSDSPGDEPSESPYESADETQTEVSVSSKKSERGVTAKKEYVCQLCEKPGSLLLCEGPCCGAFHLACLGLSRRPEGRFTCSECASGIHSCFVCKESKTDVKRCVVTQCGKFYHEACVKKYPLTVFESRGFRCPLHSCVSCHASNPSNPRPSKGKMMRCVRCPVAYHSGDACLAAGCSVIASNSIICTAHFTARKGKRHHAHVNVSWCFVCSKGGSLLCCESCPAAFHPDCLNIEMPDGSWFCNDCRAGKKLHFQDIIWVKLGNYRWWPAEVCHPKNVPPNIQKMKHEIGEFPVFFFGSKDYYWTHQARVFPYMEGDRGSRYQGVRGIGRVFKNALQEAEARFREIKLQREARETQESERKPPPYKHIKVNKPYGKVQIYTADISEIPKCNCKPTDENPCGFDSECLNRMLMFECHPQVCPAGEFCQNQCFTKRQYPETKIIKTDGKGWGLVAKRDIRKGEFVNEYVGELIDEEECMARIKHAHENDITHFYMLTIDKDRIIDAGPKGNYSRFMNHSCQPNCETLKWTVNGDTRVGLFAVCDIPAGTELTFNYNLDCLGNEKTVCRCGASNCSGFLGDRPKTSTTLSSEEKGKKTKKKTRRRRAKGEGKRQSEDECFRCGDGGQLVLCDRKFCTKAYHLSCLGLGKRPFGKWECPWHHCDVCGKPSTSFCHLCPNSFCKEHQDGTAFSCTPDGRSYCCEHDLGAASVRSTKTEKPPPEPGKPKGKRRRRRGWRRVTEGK
Wnt act: Wnt/beta-catenin pathway activation. activation, % at 9.35 µM. AID 743398. 300,000 compounds, 1.2% hits. Wnt/beta-catenin reporter cell assay, activator, plate reader; in the data active = activation above about 30%, passing the limit was not always enough; inconclusive = no clear call, values can overlap the other calls;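 note: 0% = neutral control wells and 100% = positive control wells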
esBAF inh: blocks esBAF chromatin remodeling in mouse ES cells; Bmi1-luciferase knock-in reporter, 24 h; 100% = twice the neutral-well signal; reporter increase, % at 12.5 µM; 350,000 compounds, 2% hits; AID 602393; in the data active = activation above about 40%; inconclusive = no clear call, values can overlap the other calls;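 note: 0% = median of the plate's neutral control wells and 100% = double that signal; a rise in the Bmi1 reporter signal indicates esBAF inhibition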
XiGFP reactiv: reactivates the inactive X chromosome in mouse fibroblasts; AID 743238; XiGFP mouse fibroblasts, % GFP-positive cells imaging, 3 d; cells co-treated with 5-aza-dC sensitizer; scaled so ellipticine positive control = 100%; 360,000 compounds, 0.055% hits; activation, % at 7.58 µM;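 active = mean normalized replicate activation at least 10% and every replicate at or above 10%; inconclusive = only one of the two criteria met; inactive = mean below 10% and not all replicates reach 10%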;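 note: 0% = median of on-plate neutral control wells and 100% = ellipticine 6 µM median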
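Assay system: SV40-immortalized XiGFP fibroblast cells, line 68-5-11; buffer or medium: DMEM plus 5-aza-dC sensitizer; compound: one concentration, pinned; timing: compounds 3 days, fix/stain 15 min at room temperature; benchmarks: positive control ellipticine, 6 µM final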
CASP6 VEID inh: blocks human caspase-6 cleavage activity | P55212 | purified caspase-6, Z-VEID-R110 cleavage fluorescence | inhibition, % at 12.5 µM | 350,000 compounds, 0.53% hits | AID 686996;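 active = mean inhibition across replicates at least about 35%, with every replicate also reaching that limit, limit read from the data; inconclusive = only one of the two criteria met; inactive = neither criterion met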;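 note: 0% = median of neutral control wells and 100% = no fluorescence left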
Active calls of the source: *; ? = inconclusive; nt = not tested or not shown. Rows were chosen to be rich in hits. Some 3% of all compounds tested hit in one or more screens of this group.

SMILES | MITF TRPM1 HTS | NSD2 inh | Wnt act | esBAF inh | XiGFP reactiv | CASP6 VEID inh
CCC1(CC)Nc2ccccc2C(=O)N1c1ccc(OC)cc1 | 42 | 2 | 53* | nt | 0 | 0
O=C(Nc1ccc(F)cc1)N[C@H]1C=C[C@H](CC(=O)N2CCOCC2)O[C@@H]1CO | nt | nt | nt | -1 | 0 | 4
COc1ccccc1N1CCN(C(=O)CSc2ccccc2)CC1 | 65 | nt | nt | 49* | nt | nt
Cc1cc(C(=O)Nc2ccc(Br)cc2)cs1 | 30 | -4 | 45* | nt | 0 | -2
Cc1ccc2c(c1)COc1c3ccc(C(=O)NC(C)C)cc3nn1-2 | 89* | nt | 46* | 84* | 0 | -2
CN1C(=O)c2cc(NC(=O)c3ccc(Cl)cc3)ccc2OC[C@@H]2O[C@@H](CC(=O)NCc3cccc(F)c3)CC[C@@H]21 | nt | nt | nt | 11 | 0 | 1
CCN(CC)C(=O)c1cccc(-c2csc(C(O)c3ccco3)n2)c1 (configuration not stated) | nt | 1 | -2 | -1 | 0 | 1
CC(C)(C)c1ccc(-c2noc(-c3ccno3)n2)cc1 | 118* | -1 | -3 | 26 | 0 | -1
